Consider two compounds from PMC3313473 (Free radical biology & medicine, 2011).

Data set [1] relates to primary human skeletal muscle cells (proliferating, differentiating, differentiated). Nature of the data set: MTS cell viability assay. The data set is classed as cell-based. The following applies: 48 h.
The test system of data set [2] is primary human skeletal myotubes. Nature of the data set: Morphological imaging and cell counting of myotubes. The data set is classed as cell-based. The following applies: 5 µM.
Data set [3] deals with citrate synthase activity in primary human myotubes. Nature of the data set: Citrate synthase activity in myotubes. The data set is classed as cell-based. Conditions: simvastatin-treated myotubes.
For the next data set, the system named is primary human myotubes. Nature of the data set: Mitochondrial superoxide production, MitoSOX Red flow cytometry. The class given is cell-based. The following applies: 5 µM, 48 h.
Data set [4] has as its system primary human skeletal myotubes. Description: Intracellular ROS generation, DCF-DA staining. The data set is classed as cell-based. The following applies: simvastatin treated myotubes.
Data set [5] shares this test system. Description: TUNEL assessment of apoptotic myonuclei. The data set is classed as cell-based. The following applies: 5 µM, 48 h. Summed up: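 Coverslip-grown myotubes exposed 48 h to test compound or 0.1% DMSO vehicle; fixed in 4% paraformaldehyde/PBS (pH 7.4) 20 min RT, permeabilized with 0.1% Triton X-100 in 0.1% sodium citrate 10 min at 4°C. TdT/fluorescein-dUTP labelling 60 min at 37°C, humidified, dark; DAPI counterstain. DNase I positive and label-only negative controls. Positive myonuclei counted over multiple sections as % of DAPI nuclei.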

A further data set has as its system Bax. Nature of the data set: Western immunoblot of Bax. Conditions: 5 µM, 48 h. The data set is classed as cell-based, human.
The next data set relates to Bcl-2. Nature of the data set: Western immunoblot of Bcl-2. The class given is cell-based, human. The following applies: 5 µM, 48 h.
For the next data set, the system named is isolated myofibers. Conditions: 50 µM simvastatin; ref Sirvent et al. 29; cited from earlier work.
Another data set deals with mitochondrial PTP. Conditions: ref Velho et al. 37; cited from earlier work.

Regarding `CC(O)(CCO)CC(=O)O` (stereo not shown) [mevalonate], the “Effect of mevalonate on simvastatin-induced decrease in cell viability” value in data set [1] (differentiating cells, 1 µM simvastatin + 50 µM mevalonate) is given as “prevented”; in [1] (proliferating cells, 5 µM simvastatin + 50 µM mevalonate), “prevented”.
As to `CCC(C)(C)C(=O)O[C@H]1C[C@@H](C)C=C2C=C[C@H](C)[C@H](CC[C@@H]3C[C@@H](O)CC(=O)O3)[C@H]21` [simvastatin], the IC50 in [1] (Homo sapiens, read-out: IC50 for viability, proliferating cells, 48 h, MTS) turned out to be 5 µM. Besides, in data set [2] (24 h), the “Changes in the morphology of myotubes” value is “not visible”. In [2] (48 h), the “Changes in the morphology of myotubes” value is “less dense and atrophied”; the “Fewer myotubes compared with DMSO-treated controls” value is 22.3%; the Myotube cell number is 0.87 × 10^6 cells/ml. Also, in data set [3], the Citrate synthase activity was 9.89 ± 1.04 µmol/g/min. Moreover, in the data set on primary human myotubes, the “Increase in O2•− generation compared to DMSO control” value is “approximately 44%”. The “MitoSOX Red mean fluorescence intensity” value in the data set on primary human myotubes (representative histogram) is 46.1 counts. The “DCF-DA staining compared with control” value in data set [4] is “increased staining”. For the same compound, the “TUNEL-positive nuclei compared with control” value in [5] was “More TUNEL-positive nuclei”. In the data set on Bax, the “Bax protein levels higher than control” value stood at 53%. Further, the “Bcl-2 protein levels greater than DMSO control” value in the data set with Bcl-2 is 100%. For the same compound, in the data set on isolated myofibers, the “Maximal ADP-stimulated respiration supported by complex I substrates (glutamate + malate)” value is on record as “significantly impaired”. In the data set on mitochondrial PTP, the “In vivo and in vitro calcium-dependent mitochondrial PTP opening” value is recorded as “increased”.
